ChEMBL document CHEMBL1165943, “Design and synthesis of new anticancer pyrimidines with multiple-kinase inhibitory effect” (Bioorg Med Chem, 2010)
Where “and” joins values, the source holds several entries; their conditions need not be identical. Identical values can stand only once. Calls of active or inactive are those of the source. No cut-off for these calls is given here.

Columns and labels:
[1] = target: Focal adhesion kinase 1 (Homo sapiens) (UniProt Q05397); experiment: Inhibition of PTK2 at 10 uM by HotSpot assay
Focal adhesion kinase 1 (Homo sapiens), sequence (Q05397 2-1052 limits assumed): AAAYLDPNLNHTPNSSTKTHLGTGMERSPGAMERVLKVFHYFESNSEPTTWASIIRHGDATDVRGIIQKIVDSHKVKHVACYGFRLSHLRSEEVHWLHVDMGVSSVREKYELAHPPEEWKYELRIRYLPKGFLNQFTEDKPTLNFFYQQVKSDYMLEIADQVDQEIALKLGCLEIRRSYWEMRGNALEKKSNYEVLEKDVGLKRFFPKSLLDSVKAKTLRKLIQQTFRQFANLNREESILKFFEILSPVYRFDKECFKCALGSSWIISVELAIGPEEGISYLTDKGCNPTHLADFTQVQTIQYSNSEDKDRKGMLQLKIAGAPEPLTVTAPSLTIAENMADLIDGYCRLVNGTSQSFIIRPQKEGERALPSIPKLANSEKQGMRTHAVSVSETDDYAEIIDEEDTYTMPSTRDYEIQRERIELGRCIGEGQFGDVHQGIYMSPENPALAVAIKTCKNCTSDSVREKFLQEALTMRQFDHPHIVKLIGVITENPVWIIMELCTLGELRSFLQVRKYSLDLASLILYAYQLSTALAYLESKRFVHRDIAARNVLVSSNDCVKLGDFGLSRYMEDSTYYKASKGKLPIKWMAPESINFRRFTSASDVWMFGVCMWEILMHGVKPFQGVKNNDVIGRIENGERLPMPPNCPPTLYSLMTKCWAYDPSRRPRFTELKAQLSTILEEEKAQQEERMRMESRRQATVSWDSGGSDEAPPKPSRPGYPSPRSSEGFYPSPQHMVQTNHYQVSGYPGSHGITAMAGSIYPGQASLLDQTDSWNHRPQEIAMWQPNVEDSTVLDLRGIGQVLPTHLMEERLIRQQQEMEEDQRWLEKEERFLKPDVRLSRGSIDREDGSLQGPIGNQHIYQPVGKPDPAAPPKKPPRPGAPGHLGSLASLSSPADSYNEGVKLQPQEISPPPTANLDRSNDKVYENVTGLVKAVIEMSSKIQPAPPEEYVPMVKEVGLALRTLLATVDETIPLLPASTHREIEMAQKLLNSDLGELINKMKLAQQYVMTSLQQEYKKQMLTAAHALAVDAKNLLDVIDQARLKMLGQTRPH

MDA-MB-468 = experiment: Cytotoxicity against human MDA-MB-468 cells assessed as cell growth at 1 uM after 48 hrs by sulforhodamine B assay; assay type: functional; conditions: MDA-MB-468, 48 h, read-out: Activity
[2] = target: Tyrosine-protein kinase SYK (Homo sapiens) (UniProt P43405); experiment: Inhibition of SYK at 10 uM by HotSpot assay
HT-29 = experiment: Cytotoxicity against human HT-29 cells assessed as cell growth at 10 uM after 48 hrs by sulforhodamine B assay; assay type: functional; conditions: HT-29, 48 h, read-out: Activity
EKVX = experiment: Cytotoxicity against human EKVX cells assessed as cell growth at 1 uM after 48 hrs by sulforhodamine B assay; assay type: functional; conditions: read-out: Activity
SF-295 = experiment: Cytotoxicity against human SF295 cells assessed as cell growth at 100 nM after 48 hrs by sulforhodamine B assay; assay type: functional; conditions: SF-295, 48 h, read-out: Activity
DU-145 = experiment: Cytotoxicity against human DU145 cells assessed as cell growth at 0.01 uM after 48 hrs by sulforhodamine B assay; assay type: functional; conditions: DU-145, 48 h, read-out: Activity
[3] = target: Serine/threonine-protein kinase PAK 2 (Homo sapiens) (UniProt Q13177); experiment: Inhibition of PAK2 at 10 uM by HotSpot assay
Serine/threonine-protein kinase PAK 2 (Homo sapiens), sequence (Q13177 whole entry): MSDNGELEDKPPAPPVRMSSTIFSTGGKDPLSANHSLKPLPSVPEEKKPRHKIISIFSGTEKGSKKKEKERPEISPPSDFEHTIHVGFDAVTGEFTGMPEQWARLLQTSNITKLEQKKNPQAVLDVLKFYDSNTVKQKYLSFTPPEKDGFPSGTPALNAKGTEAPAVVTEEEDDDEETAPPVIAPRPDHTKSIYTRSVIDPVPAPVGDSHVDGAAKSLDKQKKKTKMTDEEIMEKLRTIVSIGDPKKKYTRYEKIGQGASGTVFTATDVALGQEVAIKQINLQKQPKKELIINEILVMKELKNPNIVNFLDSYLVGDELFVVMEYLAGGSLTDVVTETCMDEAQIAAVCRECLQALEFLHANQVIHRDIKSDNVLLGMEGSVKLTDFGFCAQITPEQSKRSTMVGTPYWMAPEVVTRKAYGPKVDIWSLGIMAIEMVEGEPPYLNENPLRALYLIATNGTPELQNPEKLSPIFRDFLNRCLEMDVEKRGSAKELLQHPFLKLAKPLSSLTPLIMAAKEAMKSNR

SNB-75 = experiment: Growth inhibition of human SNB75 cells after 48 hrs by sulforhodamine B assay; assay type: functional, cell-based; conditions: for CC50: read-out: LC50 (the source's name)
How it was run: (§1)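 Cells grown in RPMI 1640 with 5% FBS and 2 mM L-glutamine, seeded at 5,000–40,000 cells/well according to doubling time. After 24 h, time-zero plates are TCA-fixed. Five concentrations (10-fold or ½log dilutions, DMSO stocks) are applied for 48 h at 37 °C, 5% CO₂. Cells are TCA-fixed, SRB-stained and read at 515 nm. IC₅₀ is taken from [(Ti−Tz)/(C−Tz)]×100 = 50.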

A549 = experiment: Growth inhibition of human A549 cells after 48 hrs by sulforhodamine B assay; assay type: functional, cell-based; conditions: A549, 48 h; for CC50: read-out: LC50 (the source's name)
How it was run: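 Five-dose SRB assay. Cells in RPMI 1640 with 5% FBS and 2 mM L-glutamine were seeded at 5,000–40,000 cells/well, with a TCA-fixed time-zero plate (Tz) taken at 24 h. Compound stocks were in DMSO, serially diluted 10-fold or ½-log to five concentrations, and incubated 48 h at 37 °C. Plates were stained with SRB and read at 515 nm. IC₅₀ was taken where [(Ti−Tz)/(C−Tz)]×100 = 50.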

CAKI-1 = experiment: Cytotoxicity against human Caki1 cells assessed as cell growth at 10 uM after 48 hrs by sulforhodamine B assay; assay type: functional; conditions: CAKI-1, 48 h, read-out: Activity
How it was run: (§2)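 Cells grown in RPMI 1640 with 5% FBS and 2 mM L-glutamine, seeded at 5,000–40,000 cells/well by doubling time. Time-zero plates TCA-fixed after 24 h. Five concentrations (10-fold or half-log dilutions from DMSO stock) added; 48 h at 37 °C, 5% CO2. Cold TCA fixation (final 10%, 60 min, 4 °C), 0.4% SRB stain, dye solubilized in 10 mM trizma base, A515.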

786-0 = experiment: Cytotoxicity against human 786-0 cells assessed as cell growth at 0.001 uM after 48 hrs by sulforhodamine B assay; assay type: functional; conditions: 786-0, 48 h, read-out: Activity; how it was run: as §2
Malme-3M = experiment: Cytotoxicity against human MALME-3M cells assessed as cell growth at 100 nM after 48 hrs by sulforhodamine B assay; assay type: functional; conditions: read-out: Activity
LOX IMVI = experiment: Growth inhibition of human LOXIMVI cells after 48 hrs by sulforhodamine B assay; assay type: functional, cell-based; conditions: for CC50: read-out: LC50 (the source's name); how it was run: as §1
ACHN = experiment: Cytotoxicity against human ACHN cells assessed as cell growth at 10 uM after 48 hrs by sulforhodamine B assay; assay type: functional; conditions: read-out: Activity; how it was run: as §2
RXF 393 [4] = experiment: Growth inhibition of human RXF393 cells after 48 hrs by sulforhodamine B assay; assay type: functional, cell-based; how it was run: as §1
T47D = experiment: Cytotoxicity against human T47D cells assessed as cell growth at 100 nM after 48 hrs by sulforhodamine B assay; assay type: functional; conditions: read-out: Activity
M14 = experiment: Cytotoxicity against human M14 cells assessed as cell growth at 0.001 uM after 48 hrs by sulforhodamine B assay; assay type: functional; conditions: M14, 48 h, read-out: Activity
K562 = experiment: Cytotoxicity against human K562 cells assessed as cell growth at 0.01 uM after 48 hrs by sulforhodamine B assay; assay type: functional; conditions: K562, 48 h, read-out: Activity
UACC-62 = experiment: Growth inhibition of human UACC62 cells after 48 hrs by sulforhodamine B assay; assay type: functional, cell-based; conditions: UACC-62, 48 h; how it was run: as §1
[5] = target: Vascular endothelial growth factor receptor 2 (Homo sapiens) (UniProt P35968); experiment: Inhibition of KDR at 10 uM by HotSpot assay
Vascular endothelial growth factor receptor 2 (Homo sapiens), sequence (P35968 whole entry): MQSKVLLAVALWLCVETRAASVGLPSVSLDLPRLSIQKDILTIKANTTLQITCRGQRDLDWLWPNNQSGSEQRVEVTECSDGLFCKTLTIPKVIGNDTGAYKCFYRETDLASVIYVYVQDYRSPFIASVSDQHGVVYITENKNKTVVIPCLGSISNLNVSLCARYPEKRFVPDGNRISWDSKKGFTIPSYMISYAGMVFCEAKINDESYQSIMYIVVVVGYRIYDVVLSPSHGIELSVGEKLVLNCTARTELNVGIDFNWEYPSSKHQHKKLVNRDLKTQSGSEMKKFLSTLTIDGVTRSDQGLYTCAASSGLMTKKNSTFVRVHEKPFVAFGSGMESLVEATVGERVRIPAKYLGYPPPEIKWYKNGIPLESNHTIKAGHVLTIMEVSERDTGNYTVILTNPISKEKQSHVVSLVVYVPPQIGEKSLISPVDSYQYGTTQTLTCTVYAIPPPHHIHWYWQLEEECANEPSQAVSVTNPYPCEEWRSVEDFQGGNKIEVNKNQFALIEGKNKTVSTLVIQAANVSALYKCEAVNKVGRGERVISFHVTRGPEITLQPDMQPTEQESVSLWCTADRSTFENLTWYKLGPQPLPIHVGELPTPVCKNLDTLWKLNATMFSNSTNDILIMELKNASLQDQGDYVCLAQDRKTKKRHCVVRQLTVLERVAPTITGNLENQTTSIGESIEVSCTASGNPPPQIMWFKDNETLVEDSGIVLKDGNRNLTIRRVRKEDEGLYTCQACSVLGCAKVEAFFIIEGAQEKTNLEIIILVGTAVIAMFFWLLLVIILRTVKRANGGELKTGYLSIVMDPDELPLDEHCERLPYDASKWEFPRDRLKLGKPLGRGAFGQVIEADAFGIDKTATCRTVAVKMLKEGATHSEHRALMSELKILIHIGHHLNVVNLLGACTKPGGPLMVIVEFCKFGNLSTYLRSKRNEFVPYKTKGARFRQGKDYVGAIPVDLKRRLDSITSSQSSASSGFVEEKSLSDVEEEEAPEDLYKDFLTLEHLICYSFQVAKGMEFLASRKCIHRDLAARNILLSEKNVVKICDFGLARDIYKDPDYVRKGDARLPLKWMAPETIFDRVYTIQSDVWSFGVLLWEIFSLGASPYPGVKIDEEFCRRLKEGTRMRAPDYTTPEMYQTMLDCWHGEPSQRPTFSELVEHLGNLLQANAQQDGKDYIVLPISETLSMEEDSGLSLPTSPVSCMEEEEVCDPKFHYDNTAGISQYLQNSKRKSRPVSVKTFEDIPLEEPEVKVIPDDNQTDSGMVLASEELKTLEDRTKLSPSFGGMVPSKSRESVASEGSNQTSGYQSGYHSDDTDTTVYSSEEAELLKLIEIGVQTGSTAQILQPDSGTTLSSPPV

NCI-H522 = experiment: Cytotoxicity against human NCI-H522 cells assessed as cell growth at 100 nM after 48 hrs by sulforhodamine B assay; assay type: functional; conditions: NCI-H522, 48 h, read-out: Activity
SK-OV-3 = experiment: Cytotoxicity against human SKOV3 cells assessed as cell growth at 1 uM after 48 hrs by sulforhodamine B assay; assay type: functional; conditions: SK-OV-3, 48 h, read-out: Activity
RXF 393 [6] = experiment: Cytotoxicity against human RXF393 cells assessed as cell growth at 1 uM after 48 hrs by sulforhodamine B assay; assay type: functional; conditions: RXF 393, 48 h, read-out: Activity
NCI-H23 = experiment: Cytotoxicity against human NCI-H23 cells assessed as cell growth at 100 nM after 48 hrs by sulforhodamine B assay; assay type: functional; conditions: NCI-H23, 48 h, read-out: Activity
SR = experiment: Cytotoxicity against human SR cells assessed as cell growth at 10 uM after 48 hrs by sulforhodamine B assay; assay type: functional; conditions: read-out: Activity
[7] = Cytotoxicity against human RPMI8266 cells assessed as cell growth at 0.001 uM after 48 hrs by sulforhodamine B assay; assay type: functional; conditions: read-out: Activity
[8] = Cytotoxicity against human RPMI8266 cells assessed as cell growth at 100 nM after 48 hrs by sulforhodamine B assay; assay type: functional; conditions: read-out: Activity
SK-MEL-28 = experiment: Cytotoxicity against human SK-MEL-28 cells assessed as cell growth at 0.01 uM after 48 hrs by sulforhodamine B assay; assay type: functional; conditions: SK-MEL-28, 48 h, read-out: Activity
NCI-H226 = experiment: Cytotoxicity against human NCI-H226 cells assessed as cell growth at 100 nM after 48 hrs by sulforhodamine B assay; assay type: functional; conditions: NCI-H226, 48 h, read-out: Activity

## CC(=O)Nc1cccc(-c2ccc(-c3ccnc(NC(=O)Nc4cc(C(F)(F)F)cc(C(F)(F)F)c4)n3)cn2)c1.Cl
[1]
  inhibition: < 50%
MDA-MB-468
  growth at 1 µM: -79%
[2]
  inhibition: < 50%
HT-29
  growth at 10 µM: -64%
EKVX
  growth at 1 µM: -20%
SF-295
  growth at 0.1 µM: 57%
DU-145
  growth at 0.01 µM: 95%
[3]
  inhibition: < 50%
SNB-75; Homo sapiens, SNB-75, 48 h
  GI50: 10.9 µM
  IC50: 10.9 µM
  TGI: 30.5 µM
  CC50: 85.8 µM
A549
  GI50: 1480 nM
  IC50: 1480 nM
  TGI: 12.6 µM
  CC50: 41.9 µM
CAKI-1
  growth at 10 µM: -36%
786-0
  growth at 0.001 µM: 96%
Malme-3M
  growth at 0.1 µM: 93%
LOX IMVI
  GI50: 1.79 µM
  IC50: 1790 nM
  TGI: inactive
  CC50: > 100 µM
ACHN
  growth at 10 µM: -84%
RXF 393 [4]
  LC50: inactive
  TGI: inactive
RXF 393 [4]; rxf 393
  IC50: Not Active
T47D
  growth at 0.1 µM: 42%
M14
  growth at 0.001 µM: 94%
K562
  growth at 0.01 µM: 32%
UACC-62
  GI50: 2860 nM
  IC50: 2860 nM
  LC50 (concentration causing 50% net cell kill): 35.7 µM
  TGI: 12.7 µM
[5]
  inhibition: 50%
NCI-H522
  growth at 0.1 µM: 72%
SK-OV-3
  growth at 1 µM: 65%

## CC(=O)c1ccccc1-c1ccc(-c2ccnc(NC(=O)Nc3cc(N4CCOCC4)cc(C(F)(F)F)c3)n2)cn1
RXF 393 [6]
  growth at 1 µM: -52%
NCI-H23
  growth at 0.1 µM: 83%
MDA-MB-468
  growth at 1 µM: 109%
SR
  growth at 10 µM: 107%
HT-29
  growth at 10 µM: 91%
EKVX
  growth at 1 µM: 63%
SF-295
  growth at 0.1 µM: 88%
[7]
  growth at 0.001 µM: 101%
DU-145
  growth at 0.01 µM: 97%
[8]
  growth at 0.1 µM: 79%
SNB-75
  TGI: 100 µM and 27.5 µM
SNB-75; Homo sapiens, SNB-75, 48 h
  GI50: 38.7 µM
  IC50: 5.35 µM
  CC50: > 100 µM
A549
  GI50: > 100000 nM
  IC50: > 100000 nM
  TGI: > 100 µM
  CC50: > 100 µM
CAKI-1
  growth at 10 µM: 86%
786-0
  growth at 0.001 µM: 103%
Malme-3M
  growth at 0.1 µM: 78%
LOX IMVI
  GI50: 34.9 µM
  IC50: > 100000 nM
  TGI: > 100 µM
  CC50: > 100 µM
ACHN
  growth at 10 µM: 15%
RXF 393 [4]
  LC50: inactive
RXF 393 [4]; Homo sapiens, RXF 393, 48 h
  GI50: > 100 µM
  TGI: 3.5 µM
RXF 393 [4]; Homo sapiens, RXF 393, 48 h, read-out: IC50
  IC50: 1270 nM
T47D
  growth at 0.1 µM: 8.3%
M14
  growth at 0.001 µM: 94%
K562
  growth at 0.01 µM: 75%
UACC-62
  GI50: > 100000 nM
  IC50: > 100000 nM
  LC50 (concentration causing 50% net cell kill): > 100 µM
  TGI: > 100 µM
SK-MEL-28
  growth at 0.01 µM: 107%
NCI-H522
  growth at 0.1 µM: 101%
SK-OV-3
  growth at 1 µM: 48%
NCI-H226
  growth at 0.1 µM: 96%
